Rows were chosen to be rich in hits. Some 3.5% of all compounds tested hit in one or more screens of this group.
RGS4 act: potentiators or activators of RGS4 | HEK293 M3R/inducible RGS4, carbachol calcium flux Fluo4; active compounds read low | B-score at 10 µM | actives 0.92% (n = 310,000) | AID 463111;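 active = B-score of the integrated calcium signal more than 4 SD below the library mean, with starting fluorescence not abnormally high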;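 note: negative B-score means reduced calcium response which marks RGS4 activation or potentiation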
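Assay system: Inducible-RGS4 HEK293 cells carrying M3 receptor | Schedule: Compound preincubation 20 min at room temperature before agonist | Signal: Kinetic calcium fluorescence imaging with Fluo4-AM dye, 2 µM | Read-out basis: B score from integrated fluorescence ratio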
MrgX1 agonist: agonists of human MrgX1 receptor; Q96LB2; MrgX1-HEK293 cells, Fluo-4 calcium fluorescence, agonist mode; active compounds read high; B-score at 10 µM; actives 0.44% (n = 310,000); AID 588627;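 active = calcium response B-score plate-corrected fluorescence ratio at least 3 library SD, with starting fluorescence B-score inside 5 SD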
Target sequence (Q96LB2 whole entry, looked up): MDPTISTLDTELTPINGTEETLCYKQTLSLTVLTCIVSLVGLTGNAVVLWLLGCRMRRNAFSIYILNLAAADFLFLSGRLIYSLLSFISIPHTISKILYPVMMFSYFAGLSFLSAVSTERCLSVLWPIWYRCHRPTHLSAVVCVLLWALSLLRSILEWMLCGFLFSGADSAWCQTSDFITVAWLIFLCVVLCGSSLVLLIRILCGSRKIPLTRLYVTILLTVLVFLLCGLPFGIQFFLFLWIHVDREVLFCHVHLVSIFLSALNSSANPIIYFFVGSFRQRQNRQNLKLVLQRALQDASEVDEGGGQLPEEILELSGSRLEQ
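Test system: Stable human MrgX1 HEK293 cell line | Schedule: Overnight plating before 1 h dye loading | Read-out basis: Baseline-normalised fluorescence change ratio, B-scored | Detection: Kinetic calcium dye fluorescence, Fluo-4 NW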
RGS4 block: inhibitors of human RGS4; HEK293 M3R/RGS4 inducible, Fluo-4 calcium flux; active compounds read high; triggered by carbachol at its EC20; AID 463165; actives 0.45% (n = 310,000); B-score at 10 µM;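 active = B-score, a plate-corrected calcium signal, over three deviations above library mean, with baseline fluorescence within five deviations of library mean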;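 note: RGS4 expression induced by doxycycline in cells with stable M3 receptor; B-score is computed from the integrated fluorescence ratio over baseline after carbachol; higher B-score means a larger calcium signal and so more RGS4 inhibition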
MrgX1 antag: blocks BAM8-22 activation of human MrgX1 receptor. Q96LB2. MRGX1-HEK293 calcium flux, Fluo-4, BAM8-22 antagonism; active compounds read low. B-score at 10 µM. actives 1.3% (n = 310,000);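 active = calcium-response B-score plate-corrected more than 3 library SD below zero, starting fluorescence within 5 deviations, no agonist response on first addition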;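 note: peak minus trough fluorescence over baseline after final BAM8-22 challenge near maximal dose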
MrgX1 PAM: allosterically activates human MrgX1 receptor signaling | Q96LB2 | MrgX1-HEK293, Fluo-4 calcium flux, FDSS; active compounds read high | B-score at 10 µM | actives 0.63% (n = 310,000) | AID 588675;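 active = plate-corrected calcium response at least 3 library SD above typical, normal starting fluorescence, not activating the receptor alone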;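 note: compound read alongside a low EC10 to EC30 dose of BAM8-22 agonist; peak minus trough fluorescence over baseline measured at the second addition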
RGS4 inh valid: validation of RGS4 inhibitors; calcium response, % at 10 µM; actives 65% (n = 1,700); shares compounds with RGS4 block; HEK293 M3R/RGS4, carbachol calcium Fluo-4 fluorescence; carbachol added at its EC20; 0 = buffer wells, 100 = carbachol control;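 active = duplicate-averaged calcium response above the buffer-only control mean plus 5 SD of those controls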;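 note: integrated fluorescence ratio F max minus min over baseline F0; higher response in RGS4-induced cells means RGS4 inhibition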
RGS4 uninduced: checks RGS4 inhibitor effects in non-induced HEK293 M3R cells. activity (percent), % at 10 µM. shares compounds with RGS4 block. actives 20% (n = 1,900). AID 493000. carbachol calcium Fluo-4; submaximal (EC20) carbachol stimulus; buffer wells 0%, carbachol control wells 100%; call rule not given here;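 note: RGS4 induction absent so cells express M3R without RGS4; higher means more calcium signal and flags a non-specific hit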
RGS4 inh ctr2: signal in non-induced cells without carbachol, RGS4 inhibitor counter-screen; shares compounds with RGS4 block; HEK293 M3R/RGS4 non-induced, Fluo-4 calcium, no carbachol; normalised: buffer wells 0%, carbachol wells 100%; calcium response (agonist-mode artifact), % at 10 µM; actives 22% (n = 1,900); AID 493001;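 active = duplicate-averaged calcium rise in uninduced cells above buffer wells' mean plus 5 SD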
Hits are given with their value; - = inactive; . = no result given.

SMILES	RGS4 act	MrgX1 agonist	RGS4 block	MrgX1 antag	MrgX1 PAM	RGS4 inh valid	RGS4 uninduced	RGS4 inh ctr2
CCOC(=O)c1nn(C23CC4CC(CC(C4)C2)C3)c2c1C(=O)N(c1ccc(C)cc1)C2=O	-	-	5.2	-	-	-	-	100%
C/C(=N\N=C1\NC(=O)C(CC(=O)Nc2ccc(C)c(Cl)c2)S1)C(C)(C)C (stereo not drawn)	-	-	7.5	-	-	70%	-	-
COc1cccc(C2C(C(=O)c3cc4cccc(OC)c4o3)=C(O)C(=O)N2c2cc(C)on2)c1OC (stereo not drawn)	-	-	-	-	-	.	.	.
O=C(/C=C/c1ccc(F)cc1)Nc1ccc(S(=O)(=O)Nc2ncccn2)cc1	-	-	-	-	-	-	-	29%
CCCCC1=CC2=C(c3ccco3)C(=O)C(C)(OC(=O)c3ccc(OC)cc3)C(=O)C2=CN1CCN1CCOCC1 (stereo not drawn)	-	-	-	-	-	-	-	-
Cc1c(N=NC2=C(O)CC(C)(C)CC2=O)cc2c(c1[N+](=O)[O-])C(C)(C)CC2(C)C	-	-	7.39	-	-	28.5%	-	-
O=C(Cc1ccc([N+](=O)[O-])cc1)N1CCCCCC1	-	-	-	-	-	.	.	.
CC1=NOC(=O)/C1=C/c1ccc(O)c(Cl)c1	-	37	8.2	-	-	17%	-	50%
O=C(COC(=O)c1ccc(S(=O)(=O)C(F)F)cc1)NC(=O)NC1CCCCC1	-	-	-	-	-	.	.	.
COc1ccc(-c2nc(CN3CCCCC3c3nccn3C)c(C)o2)c(C)c1C (stereo not drawn)	-	-	-	-	-	.	.	.
COc1nc(Nc2cccc(C)c2)nc(N2CCCCC2)n1	-	-	-	-	-	-	-	-
O=C(CCN1Cc2ccccc2C1)c1ccc2c(c1)OCCO2	-	-	16.9	-	-	95.0%	-	23.0%
Cc1ccnc(SCC(=O)c2ccc([N+](=O)[O-])cc2)n1	-	-	-	-	-	.	.	.
O=C(N/N=C/c1ccc(-c2ccc([N+](=O)[O-])cc2)o1)[C@H]1C[C@@H]1c1ccccc1	-	-	-	-	-	-	-	39.0%
CN(CC(=O)Nc1c(Cl)cccc1Cl)C(=O)c1cc(-c2cccs2)nn1-c1ccccc1	-	-	-	-	-	.	.	.
O=c1[nH]c2ccc(Cl)cc2c(-c2ccccc2)c1N1CCN(c2ccccn2)CC1	-	-	7.5	-	-	17%	-	-
COCC1CCN(Cc2c(C(=O)N3CCc4ccccc4C3)nc3ccc(Cl)cn23)C1 (stereo not drawn)	-	-	-	-	-	.	.	.
COc1ccc(CCN2C(=NC(=O)CC(C)C)SC3CS(=O)(=O)CC32)cc1 (stereo not drawn)	-	-	-	-	-	.	.	.
O=C(CC1Nc2ccccc2NC1=O)Nc1cc(Cl)cc(Cl)c1 (stereo not drawn)	-	-	14.6	-	-	24.0%	-	18.5%
O=C(/C=C/c1ccccc1Cl)c1ccccc(=O)c1O	-	-	18	-	8.08	44.5%	-	10.5%
Cc1ccc(NC(=O)CCNC(=O)c2ccc(Br)cc2)nc1	-	-	-	-	-	.	.	.
Cc1ccc(NCC(=O)N/N=C/c2ccc(-c3cccc(C(F)(F)F)c3)o2)cc1	-	-	28	-	-	62%	37%	-
CC1=C(C(=O)c2ccccc2)C(c2cn(-c3ccccc3)nc2-c2ccc(Cl)cc2)NC(=S)N1 (stereo not drawn)	-	-	4.9	-	-	10%	-	9.0%
COc1ccc(/C=C/C(=O)c2sc(-c3ccccc3)nc2C)cc1	-	-	-	-	-	.	-	40%
COc1ccccc1/C=C/C=N/n1c(-c2cc(C)[nH]n2)n[nH]c1=S	-	-	-	-	-	.	-	-
CCN1C(=O)CSC1=NC12CC3CC(CC(C3)C1)C2	-	-	-	-	-	.	.	.

Assay outcomes as filed in PubChem.
